Experimental data as given in ChEMBL document CHEMBL1138683 (J Med Chem, 2004).

Experiments:
[1] = Anticonvulsant activity administered intra peritoneally to mouse for toxicity; details: in vivo, ip
Mus musculus [2] = experiment: Anticonvulsant activity administered intra peritoneally to mouse at subcutaneous metrazol test; type: functional; details: sc
Mus musculus [3] = experiment: Anticonvulsant activity administered intra peritoneally to mouse at maximal electro shock test; the interval in parenthesis stands for 95% confidence interval; type: functional
[4] = Anti convulsant activity administered intra peritoneally to mouse for toxicity at 4 hr with dose of 300 mg/kg; 0/2= No of animals exhibiting toxicity /No of animals tested; type: organism-based; parameters: dose 300 mg/kg; details: in vivo, ip
[5] = Anti convulsant activity administered intra peritoneally to mouse for toxicity at 4 hr with dose of 30 mg/kg; 0/2= No of animals exhibiting toxicity /No of animals tested; type: organism-based; parameters: dose 30 mg/kg; details: in vivo, ip
[6] = Anti convulsant activity administered intra peritoneally to mouse for toxicity at 4 hr with dose of 100 mg/kg; 0/4= No of animals exhibiting toxicity /No of animals tested; type: organism-based; parameters: dose 100 mg/kg; details: in vivo, ip
[7] = Anti convulsant activity administered intra peritoneally to mouse for toxicity at 0.5 hr with dose of 30 mg/kg; 0/4= No of animals exhibiting toxicity /No of animals tested; type: organism-based; parameters: dose 30 mg/kg; details: in vivo, ip
[8] = Anti convulsant activity administered intra peritoneally to mouse for toxicity at 0.5 hr with dose of 100 mg/kg; 1/8= No of animals exhibiting toxicity /No of animals tested; type: organism-based; parameters: dose 100 mg/kg; details: in vivo, ip
[9] = Anti convulsant activity administered intra peritoneally to mouse for toxicity at 0.5 hr with dose of 300 mg/kg; 4/4= No of animals exhibiting toxicity /No of animals tested; type: organism-based; parameters: dose 300 mg/kg; details: in vivo, ip
Mus musculus [10] = experiment: Anti convulsant activity administered intra peritoneally to mouse at maximal electroshock test at 4 hr after the drug administered with dose of 30 mg/kg; 0/1= No of animals protected /No of animals tested; type: functional
Mus musculus [11] = experiment: Anti convulsant activity administered intra peritoneally to mouse at maximal electroshock test at 4 hr after the drug administered with dose of 100 mg/kg; 0/3= No of animals protected /No of animals tested; type: functional
Mus musculus [12] = experiment: Anti convulsant activity administered intra peritoneally to mouse at maximal electroshock test at 4 hr after the drug administered with dose of 300 mg/kg; 1/1= No of animals protected /No of animals tested; type: functional
Mus musculus [13] = experiment: Anti convulsant activity administered intra peritoneally to mouse at maximal electroshock test at 0.5 h after the drug administered with dose of 30 mg/kg; 0/1= No of animals protected /No of animals tested; type: functional
Mus musculus [14] = experiment: Anti convulsant activity administered intra peritoneally to mouse for subcutaneous metrazol test at 4 hr after the drug administered with dose of 30 mg/kg; 0/1= No of animals protected /No of animals tested; type: functional; details: route intraperitoneal
Mus musculus [15] = experiment: Anti convulsant activity administered intra peritoneally to mouse at maximal electroshock test at 0.5 hr after the drug administered with dose of 100 mg/kg; 0/3= No of animals protected /No of animals tested; type: functional
Mus musculus [16] = experiment: Anti convulsant activity administered intra peritoneally to mouse at maximal electroshock test at 0.5 hr after the drug administered with dose of 300 mg/kg; 1/1= No of animals protected /No of animals tested; type: functional
Mus musculus [17] = experiment: Anti convulsant activity administered intra peritoneally to mouse for subcutaneous metrazol test at 4 hr after the drug administered with dose of 100 mg/kg; 0/1= No of animals protected /No of animals tested; type: functional
Rattus norvegicus [18] = experiment: Anticonvulsant activity after oral administration of 100 mg/kg dose after 1 hr in rats; + means 25% of the animals protected; type: functional, organism-based; parameters: dose 100 mg/kg
In short: (§1)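 Oral dosing of rats at a single dose, compound dissolved or suspended in 0.5% methylcellulose. Protection in the MES or scMet test checked 15 min, 30 min, 1 h, 2 h and 4 h after dosing. Scored as 25/50/75/100% of animals protected (+ to ++++), – for none.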

Rattus norvegicus [19] = experiment: Anticonvulsant activity after oral administration of 100 mg/kg dose after 2 hr in rats; + means 25% of the animals protected; type: functional, organism-based; parameters: dose 100 mg/kg; in short: as §1
Rattus norvegicus [20] = experiment: Anticonvulsant activity after oral administration of 50 mg/kg dose after 4 hr in rats;+ means 25% of the animals protected; type: functional, organism-based; parameters: dose 50 mg/kg
In short: (§2)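 Rats dosed orally with compound dissolved or suspended in 0.5% methylcellulose (0.04 mL per 10 g body weight). Anticonvulsant protection (MES or scMet) and toxicity scored at 15 min, 30 min, 1 h, 2 h and 4 h after dosing. Graded in steps of 25% of animals protected or showing toxicity.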

Rattus norvegicus [21] = experiment: Anticonvulsant activity after oral administration of 50 mg/kg dose after 15 min in rats; ++ means 50% of the animal protected; type: functional, organism-based; parameters: dose 50 mg/kg; in short: as §1
Rattus norvegicus [22] = experiment: Anticonvulsant activity after oral administration of 50 mg/kg dose after 2 hr in rats; ++ means 50% of the animal is protected; type: functional, organism-based; parameters: dose 50 mg/kg; in short: as §1
Rattus norvegicus [23] = experiment: Anticonvulsant activity after oral administration of 50 mg/kg dose after 30 min in rats; + means 25% of the animal protected; type: functional, organism-based; parameters: dose 50 mg/kg; in short: as §1
Mus musculus [24] = experiment: Anti convulsant activity administered intra peritoneally to mouse for subcutaneous metrazol test at 4 hr with dose of 300 mg/kg; 0/1= No of animals protected /No of animals tested; type: functional
Mus musculus [25] = experiment: Anti convulsant activity administered intra peritoneally to mouse for subcutaneous metrazol test at 0.5 hr with dose of 30 mg/kg; 0/1= No of animals protected /No of animals tested; type: functional
Mus musculus [26] = experiment: Anti convulsant activity administered intra peritoneally to mouse for subcutaneous metrazol test at 0.5 hr with dose of 100 mg/kg; 0/1= No of animals protected /No of animals tested; type: functional
Mus musculus [27] = experiment: Anti convulsant activity administered intra peritoneally to mouse for subcutaneous metrazol test at 0.5 h with dose of 300 mg/kg; 0/1= No of animals protected /No of animals tested; type: functional
Rattus norvegicus [28] = experiment: Anticonvulsant activity after oral administration of 100 mg/kg dose after 15 min in rats;+means 25% of the animals protected; type: functional, organism-based; parameters: dose 100 mg/kg; in short: as §1
[29] = Anti convulsant activity administered intra peritoneally to mouse for toxicity at 4 hr with dose of 300 mg/kg; 1/2= No of animals exhibiting toxicity /No of animals tested; type: organism-based; parameters: dose 300 mg/kg; details: in vivo, ip
[30] = Anti convulsant activity administered intra peritoneally to mouse for toxicity at 0.5 hr with dose of 100 mg/kg; 0/8= No of animals exhibiting toxicity /No of animals tested; type: organism-based; parameters: dose 100 mg/kg; details: in vivo, ip
Mus musculus [31] = experiment: Anti convulsant activity administered intra peritoneally to mouse at maximal electroshock test at 4 hr after the drug administered with dose of 300 mg/kg; 0/1= No of animals protected /No of animals tested; type: functional
Rattus norvegicus [32] = experiment: Anticonvulsant activity after oral administration of 30 mg/kg dose after 15 min in rats; + means 25% of the animals protected; type: functional, organism-based; parameters: dose 30 mg/kg; in short: as §1
Mus musculus [33] = experiment: Anti convulsant activity administered intra peritoneally to mouse for subcutaneous metrazol test at 0.5 hr with dose of 300 mg/kg; 1/1= No of animals protected /No of animals tested; type: functional
Rattus norvegicus [34] = experiment: Anticonvulsant activity after oral administration of 30 mg/kg dose after 4 hr in rats; +means 25% of animals protected; type: functional, organism-based; parameters: dose 30 mg/kg; in short: as §1
Rattus norvegicus [35] = experiment: Anticonvulsant activity after oral administration of 100 mg/kg dose after 30 min in rats; +means 25% of animal protected; type: functional, organism-based; parameters: dose 100 mg/kg; in short: as §1
Rattus norvegicus [36] = experiment: Anticonvulsant activity after oral administration of 50 mg/kg dose after 30 min in rats; ++ means 50% of animals protected; type: functional, organism-based; parameters: dose 50 mg/kg; in short: as §2

Question: With `CC1(C)C(C(=O)NCO)C1(C)C` as the compound, how does the TD50 [1] read?
Answer: 146 mg/kg

Question: What about the ED50 (Mus musculus [2]) of the same compound?
Answer: 120 mg/kg

Question: What about the ED50 (Mus musculus [3]) of the same compound?
Answer: > 220 mg/kg

Question: With `CNC(=O)NC(=O)C1C(C)(C)C1(C)C` as the compound, how does the Toxicity [4] read?
Answer: 0

Question: What about the Toxicity [5] of the same compound?
Answer: 0

Question: What about the Toxicity [6] of the same compound?
Answer: 0

Question: What about the Toxicity [7] of the same compound?
Answer: 0

Question: What about the Toxicity [8] of the same compound?
Answer: 1

Question: What about the Toxicity [9] of the same compound?
Answer: 4

Question: And the Activity (Mus musculus [10])?
Answer: 0

Question: And the Activity (Mus musculus [11])?
Answer: 0

Question: And the Activity (Mus musculus [12])?
Answer: 1

Question: What about the Activity (Mus musculus [13]) of the same compound?
Answer: 0

Question: What about the Activity (Mus musculus [14]) of the same compound?
Answer: 0

Question: And the Activity (Mus musculus [15])?
Answer: 0

Question: What about the Activity (Mus musculus [16]) of the same compound?
Answer: 1

Question: And the Activity (Mus musculus [17])?
Answer: 0

Question: What about the Activity (Rattus norvegicus [18]) of the same compound?
Answer: 25% of the animal protected

Question: And the Activity (Rattus norvegicus [19])?
Answer: 25% of the animal protected

Question: And the Activity (Rattus norvegicus [20])?
Answer: 25% of the animal protected

Question: And the Activity (Rattus norvegicus [21])?
Answer: 25% of the animal protected

Question: What about the Activity (Rattus norvegicus [22]) of the same compound?
Answer: 25% of the animal protected

Question: And the Activity (Rattus norvegicus [23])?
Answer: 25% of the animal protected

Question: And the Activity (Mus musculus [24])?
Answer: 0

Question: And the Activity (Mus musculus [25])?
Answer: 0

Question: And the Activity (Mus musculus [26])?
Answer: 0

Question: And the Activity (Mus musculus [27])?
Answer: 0

Question: And the “Anticonvulsant Activity” value (Rattus norvegicus [28])?
Answer: 25% of the animals protected

Question: With `CC1(C)C(C(=O)NCCF)C1(C)C` as the compound, how does the Toxicity [5] read?
Answer: 0

Question: What about the Toxicity [6] of the same compound?
Answer: 0

Question: And the Toxicity [29]?
Answer: 1

Question: And the Toxicity [7]?
Answer: 0

Question: And the Toxicity [30]?
Answer: 0

Question: What about the Toxicity [9] of the same compound?
Answer: 4

Question: And the Activity (Mus musculus [10])?
Answer: 0

Question: What about the Activity (Mus musculus [11]) of the same compound?
Answer: 0

Question: And the Activity (Mus musculus [31])?
Answer: 0

Question: What about the Activity (Mus musculus [13]) of the same compound?
Answer: 0

Question: What about the Activity (Mus musculus [14]) of the same compound?
Answer: 0

Question: And the Activity (Mus musculus [15])?
Answer: 0

Question: What about the Activity (Mus musculus [16]) of the same compound?
Answer: 1

Question: And the Activity (Mus musculus [17])?
Answer: 0

Question: And the Activity (Rattus norvegicus [32])?
Answer: 25% of animals protected

Question: And the Activity (Mus musculus [24])?
Answer: 1

Question: And the Activity (Mus musculus [25])?
Answer: 0

Question: And the Activity (Mus musculus [26])?
Answer: 0

Question: And the Activity (Mus musculus [33])?
Answer: 1

Question: And the Activity (Rattus norvegicus [34])?
Answer: 25% of animals protected

Question: With `CN(C)C(=O)C1C(C)(C)C1(C)C` as the compound, how does the Toxicity [5] read?
Answer: 0

Question: What about the Toxicity [6] of the same compound?
Answer: 0

Question: What about the Toxicity [29] of the same compound?
Answer: 1

Question: And the Toxicity [7]?
Answer: 0

Question: What about the Toxicity [30] of the same compound?
Answer: 0

Question: And the Toxicity [9]?
Answer: 4

Question: What about the Activity (Mus musculus [10]) of the same compound?
Answer: 0

Question: And the Activity (Mus musculus [11])?
Answer: 0

Question: What about the Activity (Mus musculus [31]) of the same compound?
Answer: 0

Question: What about the Activity (Mus musculus [13]) of the same compound?
Answer: 0

Question: What about the Activity (Mus musculus [14]) of the same compound?
Answer: 0

Question: And the Activity (Mus musculus [15])?
Answer: 0

Question: What about the Activity (Mus musculus [16]) of the same compound?
Answer: 1

Question: What about the Activity (Mus musculus [17]) of the same compound?
Answer: 0

Question: And the Activity (Rattus norvegicus [35])?
Answer: 25% of animal protected

Question: What about the Activity (Rattus norvegicus [36]) of the same compound?
Answer: 25% of animal protected

Question: And the Activity (Mus musculus [24])?
Answer: 0

Question: And the Activity (Mus musculus [25])?
Answer: 0

Question: And the Activity (Mus musculus [26])?
Answer: 0

Question: What about the Activity (Mus musculus [27]) of the same compound?
Answer: 0
